Compound activity deposited in PubChem by Broad Institute.
In the library only some 2.9% were active in any assay of this set; here they are far more common.
ERAP1 inh: blocks human ERAP1 aminopeptidase activity; Q9NZ08; AID 652197; inhibition, % at 10.7 µM; 0.15% of 340,000 active; recombinant ERAP1, Leu-AMC fluorescence, 60 min;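 active = mean replicate inhibition of at least 30%, or all replicates individually reaching that 30% level; inactive = mean below 30% and not every replicate reaching it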;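 note: 0% = neutral control wells and 100% = L-leucinethiol positive control wells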
Target sequence (Q9NZ08 whole entry, looked up): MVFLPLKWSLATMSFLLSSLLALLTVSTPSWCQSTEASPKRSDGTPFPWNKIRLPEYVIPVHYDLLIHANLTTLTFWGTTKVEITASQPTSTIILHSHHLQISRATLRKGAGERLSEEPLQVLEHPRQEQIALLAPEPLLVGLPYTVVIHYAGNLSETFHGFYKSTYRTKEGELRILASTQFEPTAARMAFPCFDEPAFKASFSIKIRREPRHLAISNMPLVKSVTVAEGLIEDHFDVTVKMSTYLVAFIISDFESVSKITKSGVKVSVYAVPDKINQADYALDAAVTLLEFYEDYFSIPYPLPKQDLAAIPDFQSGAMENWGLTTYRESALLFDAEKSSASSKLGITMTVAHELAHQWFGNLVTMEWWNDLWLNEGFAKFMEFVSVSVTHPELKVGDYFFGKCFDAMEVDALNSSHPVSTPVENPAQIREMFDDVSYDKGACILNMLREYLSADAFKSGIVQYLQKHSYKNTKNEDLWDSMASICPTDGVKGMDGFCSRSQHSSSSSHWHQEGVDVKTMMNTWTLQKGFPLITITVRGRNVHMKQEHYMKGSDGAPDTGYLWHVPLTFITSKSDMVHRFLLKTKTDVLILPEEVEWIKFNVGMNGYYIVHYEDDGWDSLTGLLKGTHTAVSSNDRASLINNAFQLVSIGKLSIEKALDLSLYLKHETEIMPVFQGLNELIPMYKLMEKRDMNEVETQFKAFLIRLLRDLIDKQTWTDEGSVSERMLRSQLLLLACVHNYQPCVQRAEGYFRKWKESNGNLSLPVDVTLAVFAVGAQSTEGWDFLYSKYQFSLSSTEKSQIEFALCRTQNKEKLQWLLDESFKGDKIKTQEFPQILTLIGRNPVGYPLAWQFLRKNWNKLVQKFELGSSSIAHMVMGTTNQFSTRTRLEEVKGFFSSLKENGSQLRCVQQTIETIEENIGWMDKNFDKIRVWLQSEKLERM
SIRT5 block: inhibitors of human sirtuin-5 desuccinylase; Q9NXA8; Purified SirT5, succinyl-peptide AMC, trypsin-coupled fluorescence; inhibition, % at 15 µM; 1.1% of 330,000 active; in the data active = inhibition above about 15%; inconclusive = no clear call, values can overlap the other calls
CAL PDZ FP-1: blocks peptide binding to the human CAL PDZ domain. inhibition, % at 24.9 µM. 0.92% of 300,000 active. Q9HD26. purified CAL PDZ, TMR-peptide fluorescence polarization, 1 h;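 active = mean inhibition of at least 30% with at least half of replicates also reaching 30%; inconclusive = no clear call, values can overlap the other calls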;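 note: 0% = DMSO neutral control and 100% = excess unlabeled competitor peptide PRC23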
S100A4 inh HTS: S100A4-myosin IIA interaction inhibition; S100A4/TAMRA-MyoIIA peptide fluorescence polarization; 0.14% of 360,000 active; P26447; inhibition, % at 10.7 µM;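 active = mean inhibition of at least 70% across replicates, with every replicate also reaching that level; inconclusive = mean inhibition reaches 70% but some replicates fall short; inactive = mean inhibition below 70%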
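Assay system: human S100A4 monomer with TAMRA-labelled myosin IIA peptide / Buffer or medium: Calcium-containing HEPES buffer, pH 7.2 / Reagent: TAMRA-labelled myosin IIA heavy-chain peptide probe, 5 nM / Compound: one dose per compound / Timing: polarization read 5 min after assay mix addition, stable 5–60 min / Benchmarks: neutral control DMSO, positive control TFP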
CAL PDZ FP-2: inhibitors of human CAL PDZ peptide binding. 0.02% of 330,000 active. inhibition, % at 20 µM. AID 504414. purified CAL PDZ, TMR-peptide fluorescence polarization, 1 h. Q9HD26;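 active = highest replicate inhibition of at least 40%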;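 note: plate controls were DMSO neutral control wells for no effect and unlabeled competitor peptide control wells for full effect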
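Material: tagged CAL PDZ domain; buffer or medium: 25 mM sodium phosphate pH 7.4, 150 mM NaCl, TCEP, IgG, Thesit; compound dosing: single point, 20 µM; schedule: 1 h incubation at room temperature before polarization reading; measured by: FP readout, S and P plane fluorescence; read-out basis: percent inhibition from loss of millipolarization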
DENV2 CPE rescue: protects cells from dengue virus 2 cytopathic effect. DENV2-infected cells, cytopathic effect rescue, plate reader. CPE inhibition, % at 9.99 µM. 1.7% of 350,000 active; in the data active = CPE inhibition above about 20%, passing the limit was not always enough; inconclusive = no clear call, values can overlap the other calls; tested in BHK-21 cells;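 note: 0% = median of neutral control wells and 100% = median of positive control wells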
* hit, by the source's call; ? = inconclusive; · = no result shown.

SMILES	ERAP1 inh	SIRT5 block	CAL PDZ FP-1	S100A4 inh HTS	CAL PDZ FP-2	DENV2 CPE rescue
COCCN(C(=O)CSc1ncn[nH]1)c1c(N)n(Cc2ccccc2)c(=O)[nH]c1=O	57*	-2	-1	-2	-1	-7
O=S(=O)(c1ccccc1)N1[C@@H]2CNC[C@H]1C2c1ccc(-c2ccccc2)cc1 (some centres undefined)	0	-1	·	0	·	68*
COc1cccc(C#Cc2ccc3c(c2)[C@@H]2[C@@H](CCN2S(=O)(=O)c2cccc(OC)c2)[C@@H](CO)N3)c1	0	·	·	-9	·	-4
C[C@@H]1CN([C@H](C)CO)C(=O)c2cc(C#Cc3ccc(F)cc3)cnc2O[C@H]1CN(C)C	1	6	·	-5	·	-7
Cc1ccc(C)c(N2CCN(C(=O)c3cc4ccccc4oc3=O)CC2)c1	2	6	·	3	0	4
COc1ccc(C2(C)CC(C)(C)Nc3ccccc32)cc1 (centres undefined)	-1	-5	11	-6	-2	26*
Cc1c(C(=O)N2CCN(S(=O)(=O)c3ccccc3)CC2)oc2ccc(Br)cc12	-2	·	32*	-4	-2	-7
CCCCCCN1C[C@@H](O)[C@H](n2cc(COC(=O)c3ccccc3)nn2)C[C@@H]1c1ccc(C)cc1	2	24*	·	-2	·	0
CN(C)C(=O)[C@]1(Cc2ccccc2CN=[N+]=[N-])N=C(c2ccc(OCCCO)cc2)O[C@@H]1c1ccccc1	3	8	·	11	·	3
O=C(Cc1ccccn1)N1CC(=O)N2[C@H](CO)[C@H](c3ccc(-c4ccc(F)cc4)cc3)[C@H]2C1	0	3	·	-3	·	6
CC(C)(C)N1NC2(CCCCC2)NC1=S	-2	0	-1	-7	-1	4
COc1cc(SC)ccc1C(=O)N1CCN(Cc2ccc3c(c2)OCO3)CC1	2	2	46*	6	-1	-2
C[C@H](CO)N1C[C@H](C)[C@@H](CN(C)C(=O)c2ccc(F)cc2)Oc2ncc(-c3ccc(F)cc3)cc2C1=O	0	1	·	-7	·	48*
CC(C)C[C@@H](CO)NS(=O)(=O)c1c(F)cccc1F	-6	0	35*	-2	4	49*
COC(=O)c1cccc(-n2sc3ccccc3c2=O)c1	86*	0	0	-3	0	-3
CCCn1nnc(NC(=O)c2ccc3c(c2)OCO3)n1	1	-3	103*	5	-1	11
O=C(NNC(=O)c1ccc[nH]1)c1cccc(C(F)(F)F)c1	1	-3	-4	-3	-2	0
CCC(=O)Nc1ccc2c(c1)C(=O)N(C)[C@H]1CC[C@@H](CC(=O)NC3CCCC3)O[C@@H]1CO2	3	11	·	-3	·	-2
Cc1nnc(SCC(=O)NC(C)(C)C)n1NCc1ccc(Cl)cc1	1	0	5	-3	0	-5
O=C1CN(S(=O)(=O)Cc2ccccc2)C[C@H]2[C@H](c3ccc(C#Cc4cccc(F)c4)cc3)[C@@H](CO)N12	1	-4	·	3	·	12
CCN(CC)N=Nc1ccc(S(N)(=O)=O)cc1	1	18*	7	-7	-1	·
CO[C@H]1CN(C)C(=O)c2ccc(NC(=O)c3cnccn3)cc2OC[C@H](C)N(CC2CC2)C[C@@H]1C	-1	1	·	-3	·	-9
Cc1ccc(-c2ccc(=O)n(CC(=O)Nc3ccc4c(c3)OCCO4)n2)cc1	-4	20*	5	2	-3	-2
C[C@H]1CN([C@@H](C)CO)S(=O)(=O)c2ccc(C3=CCCC3)cc2O[C@@H]1CN(C)Cc1cccnc1	2	3	·	-22	·	30*
Cc1c(NS(=O)(=O)c2ccc(Br)s2)c(=O)n(-c2ccccc2)n1C	·	·	-5	·	0	·
SMILES	ERAP1 inh	SIRT5 block	CAL PDZ FP-1	S100A4 inh HTS	CAL PDZ FP-2	DENV2 CPE rescue
COc1ccc([C@H]2C[C@H](O)[C@@H](n3cc(COC(=O)c4ccccc4)nn3)CN2CC2CCCCC2)cc1	-1	-3	·	34	·	20*
C[C@@H]1CN([C@@H](C)CO)C(=O)c2c(c3ccccc3n2C)-c2ccccc2CO[C@H]1CN(C)C(=O)CCC(F)(F)F	0	2	·	5	·	-5
CC1CC(C)CN(CCOCCSc2ccccc2)C1 (centres undefined)	6	-4	0	?	0	0
CCN(C(=O)Nc1cccc(Cl)c1)c1ccccc1	-4	1	·	10	1	-1
Cc1ccc(S(=O)(=O)c2nc(Cc3ccccc3)oc2N2CCOCC2)cc1	4	18*	·	0	0	-2
CCc1c(C2(O)CCCCC2)[nH]c2c(C(=O)OC)cc(Cl)cc12	-1	·	1	4	-1	30*
Cc1cc(C=O)c(C)n1-c1cc(C(=O)O)cc(C(=O)O)c1	4	20*	-2	-2	0	15
C[C@H]1CN([C@@H](C)CO)S(=O)(=O)c2ccc(C3=CCCCC3)cc2O[C@@H]1CN(C)C(=O)C1CCCCC1	-1	8	·	11	·	12
CN(CC(=O)Nc1ccc(Cl)cc1)C(=O)CCc1nc2sc3c(c2c(=O)[nH]1)CCCC3	3	-1	2	0	1	31*
CCCCCCCCCC(=O)N/N=C/c1ccc(C)s1	·	·	49*	·	17	·
CC1CC1C(=O)N1CCN(S(=O)(=O)c2cc(C(F)(F)F)cc(C(F)(F)F)c2)CC1 (centres undefined)	-2	4	76*	-3	0	9
CC(C)Cc1ccc(C(C)C(N)=NCCc2ccccc2)cc1 (centres undefined)	-3	-5	-3	5	0	33*
CCOc1cc(C(=S)N2CCN(C)CC2)ccc1OCC(=O)N1CCOCC1	·	·	31*	·	-1	·
COc1ccc(S(=O)(=O)Nc2ccc3c(c2)CC(=O)N([C@H](C)CO)C[C@H](C)[C@@H](CN(C)S(=O)(=O)c2ccccc2)O3)cc1	·	·	·	·	·	2
